From ChEMBL document CHEMBL3526021, “NADPH-cytochrome P450 oxidoreductase: roles in physiology, pharmacology, and toxicology” (Drug Metab Dispos, 2013)

Key:
Mus musculus = assay: AUC (0 to infinity) in Por lox/lox wild type mouse at 2.5 mg/kg, po treated 10 days after 40 mg/kg, ip 3-methylcholanthrene administration by liquid chromatography-tandem mass spectrometry; type: ADME, organism-based, Plasma; settings: in vivo, 240 h
Summary of the method: (§1)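 Adult male mice (n = 3): Por lox/lox wild type, or RCN (Por lox/lox plus Cre under CYP1A1 promoter). Pretreated i.p. in corn oil with either 3-MC 40 mg/kg as a single dose, or BNF 80 mg/kg daily for 4 days. After 10 days, oral dosing at 2.5 mg/kg. Serial tail-vein blood was analysed by LC-MS/MS for parent drug; mean ± SD.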

[1] = AUC (0 to infinity) in liver Por deleted-reductase conditional null mouse at 2.5 mg/kg, po treated 10 days after 40 mg/kg, ip 3-methylcholanthrene administration by liquid chromatography-tandem mass spectrometry; type: ADME, organism-based; settings: in vivo; summary of the method: as §1
[2] = AUC (0 to last) in Por lox/lox wild type mouse at 2.5 mg/kg, po treated 10 days after 40 mg/kg, ip 3-methylcholanthrene administration by liquid chromatography-tandem mass spectrometry; type: ADME, organism-based; settings: plasma; summary of the method: as §1
[3] = AUC (0 to last) in liver Por deleted-reductase conditional null mouse at 2.5 mg/kg, po treated 10 days after 40 mg/kg, ip 3-methylcholanthrene administration by liquid chromatography-tandem mass spectrometry; type: ADME, organism-based; settings: in vivo; summary of the method: as §1
[4] = Cmax in Por lox/lox wild type mouse at 2.5 mg/kg, po treated 10 days after 40 mg/kg, ip 3-methylcholanthrene administration by liquid chromatography-tandem mass spectrometry; type: ADME, organism-based; settings: in vivo; summary of the method: as §1
[5] = Cmax in liver Por deleted-reductase conditional null mouse at 2.5 mg/kg, po treated 10 days after 40 mg/kg, ip 3-methylcholanthrene administration by liquid chromatography-tandem mass spectrometry; type: ADME, organism-based; settings: in vivo; summary of the method: as §1
[6] = Clearance in liver Por deleted-reductase conditional null mouse at 2.5 mg/kg, po treated 10 days after 40 mg/kg, ip 3-methylcholanthrene administration by liquid chromatography-tandem mass spectrometry; type: ADME, organism-based; settings: in vivo; summary of the method: as §1
[7] = AUC (0 to infinity) in Por lox/lox wild type mouse at 2.5 mg/kg, po treated 10 days after 80 mg/kg, ip beta-naphthoflavone administration by liquid chromatography-tandem mass spectrometry; type: ADME, organism-based; settings: plasma; summary of the method: as §1
[8] = AUC (0 to infinity) in liver and gut Por deleted-reductase conditional null mouse at 2.5 mg/kg, po treated 10 days after 80 mg/kg, ip beta-naphthoflavone administration by liquid chromatography-tandem mass spectrometry; type: ADME, organism-based; settings: in vivo; summary of the method: as §1
[9] = AUC (0 to last) in Por lox/lox wild type mouse at 2.5 mg/kg, po treated 10 days after 80 mg/kg, ip beta-naphthoflavone administration by liquid chromatography-tandem mass spectrometry; type: ADME, organism-based; settings: plasma; summary of the method: as §1
[10] = AUC (0 to last) in liver and gut Por deleted-reductase conditional null mouse at 2.5 mg/kg, po treated 10 days after 80 mg/kg, ip beta-naphthoflavone administration by liquid chromatography-tandem mass spectrometry; type: ADME, organism-based; settings: in vivo; summary of the method: as §1
[11] = Cmax in Por lox/lox wild type mouse at 2.5 mg/kg, po treated 10 days after 80 mg/kg, ip beta-naphthoflavone administration by liquid chromatography-tandem mass spectrometry; type: ADME, organism-based; settings: in vivo; summary of the method: as §1
[12] = Cmax in liver and gut Por deleted-reductase conditional null mouse at 2.5 mg/kg, po treated 10 days after 80 mg/kg, ip beta-naphthoflavone administration by liquid chromatography-tandem mass spectrometry; type: ADME, organism-based; settings: in vivo; summary of the method: as §1
[13] = Clearance in Por lox/lox wild type mouse at 2.5 mg/kg, po treated 10 days after 80 mg/kg, ip beta-naphthoflavone administration by liquid chromatography-tandem mass spectrometry; type: ADME, organism-based; settings: in vivo; summary of the method: as §1
[14] = Clearance in liver and gut Por deleted-reductase conditional null mouse at 2.5 mg/kg, po treated 10 days after 80 mg/kg, ip beta-naphthoflavone administration by liquid chromatography-tandem mass spectrometry; type: ADME, organism-based; settings: in vivo; summary of the method: as §1
in vivo [15] = settings: mouse, po, 2.5 mg/kg
in vivo [16] = settings: mouse, po, 2.5 mg/kg; remark: listed apart in the source
in vivo [17] = settings: mouse, po, 2.5 mg/kg; remark: listed apart in the source
in vivo [18] = settings: mouse, po, 2.5 mg/kg; remark: listed apart in the source

Cc1ncc2n1-c1ccc(Cl)cc1C(c1ccccc1F)=NC2 [MIDAZOLAM]
AUC (Mus musculus): 8.7 µg·min/mL
AUC(0-inf) [1]: 2250 ng·h/mL
AUC(0-t) at 240 h [2]: 125 ng·h/mL
AUC(0-t) at 240 h [3]: 2100 ng·h/mL
Cmax [4]: 110 ng/mL
Cmax [5]: 900 ng/mL
CL/F [6]: 26.8 mL/min/kg
AUC(0-inf) [7]: 278 ng·h/mL
AUC(0-inf) [8]: 5830 ng·h/mL
AUC(0-t) at 240 h [9]: 228 ng·h/mL
AUC(0-t) at 240 h [10]: 5520 ng·h/mL
Cmax [11]: 140 ng/mL
Cmax [12]: 2300 ng/mL
CL/F [13]: 180 mL/min/kg
CL/F [14]: 9.3 mL/min/kg
half-life at 240 h (in vivo [15]): 1.13 h
half-life at 240 h (in vivo [16]): 2.13 h
half-life at 240 h (in vivo [17]): 1.92 h
half-life at 240 h (in vivo [18]): 1.9 h
